Source: ChEMBL document CHEMBL1127289, “DNA-directed alkylating agents. 6. Synthesis and antitumor activity of DNA minor groove-targeted aniline mustard analogues of pibenzimol (Hoechst 33258)” (J Med Chem, 1994)
Activity calls are given as the source filed them.

Tests used:
[1] = (§1) Hypersensitivity factor(HF) was determined as ratio of IC50(AA8) to IC50(UV4); format: functional
Outline: (§2)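 AA8 (wild-type) and UV4 (mutant) lines maintained in log phase in Alpha MEM with 10% fetal calf serum. Drug exposure for 18 h, ended by three washes in fresh medium, then a further 72 h growth. Cell density read by methylene blue staining. IC50 is the nominal concentration giving 50% of control density, with eight controls per plate. HF = IC50(AA8)/IC50(UV4).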

Mus musculus [2] = assay: Tested for the intraperitoneal optimal dose of 0.1 mL in tumor cells; format: functional
Outline: (§3)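 P388 leukemia: 10^6 tumor cells inoculated intraperitoneally. 24 h later (day 1), a single intraperitoneal dose in 0.1 mL of 30% v/v EtOH/water. The optimal dose is given in mg/kg. ILS is the percentage increase in lifespan at the optimal dose; ILS > 20% is considered significant. Groups of 6 animals, with long-term survivors counted.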

P388 = assay: Concentration of the drug to inhibit wild type P388 murine leukemia cell growth in culture; format: functional, cell-based; conditions: Mus musculus
Outline: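 P388 cells maintained in log phase in RPMI 1640 with 10% fetal calf serum. Drug present throughout 72 h growth. Final density read by a modified MTT method. IC50 is the nominal concentration reducing cell density to 50% of controls, with eight control cultures per plate.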

Nucleic Acid [3] = assay: (§4) Intrinsic association constant for reversible binding of compounds to calf thymus DNA at 20 degree C; format: functional; parameters: scale not given here; conditions: Bos taurus
Mus musculus [4] = species: Mus musculus; assay: Tested for percentage increase in lifespan of drug-treated tumor-bearing animals when treated at optimal dose; format: functional; outline: as §3
CHO-AA8 [5] = assay: Concentration of the drug to inhibit chinese hamster ovary derived cell (AA8) growth in culture; format: functional, cell-based; conditions: Cricetulus griseus; outline: as §2
Nucleic Acid [6] = assay: as §4; format: nucleic-acid assay; conditions: Bos taurus
Mus musculus [7] = species: Mus musculus; assay: Tested for percentage increase in lifespan of drug-treated tumor-bearing animals when treated at optimal dose; NA=Inactive; format: functional, organism-based; outline: as §3
CHO-AA8 [8] = assay: as §1; format: functional, Cricetulus griseus; outline: as §2
Mus musculus [9] = species: Mus musculus; assay: Tested for percentage increase in lifespan of drug-treated tumor-bearing animals when treated at optimal dose; Inactive; format: functional, organism-based; outline: as §3

Row | Structure (SMILES) | Ratio [1] | OD (Mus musculus [2]) | IC50 (P388) | DNA binding (Nucleic Acid [3]) | ILS (Mus musculus [4]) | IC50 (CHO-AA8 [5]) | DNA binding (Nucleic Acid [6]) | ILS (Mus musculus [7]) | Ratio (CHO-AA8 [8]) | ILS (Mus musculus [9])
1 | CN1CCN(c2ccc3[nH]c(-c4ccc5[nH]c(Cc6ccc(N(CCCl)CCCl)cc6)nc5c4)nc3c2)CC1 | 59 | 13.3 mg/kg | 0.85 µM | 6.73 M⁻¹ | 71% | 1.5 µM | – | – | – | –
2 | CN1CCN(c2ccc3[nH]c(-c4ccc5[nH]c(-c6ccc(O)cc6)nc5c4)nc3c2)CC1 [HOECHST 33258] | – | 20 mg/kg | 1.2 µM | – | – | – | 1.82 log M-1 | inactive | – | –
3 | CCN(CCCl)c1cc(CN(C)C)cc(NC(=O)c2ccc(C(=O)Nc3cc(CN(C)C)cc(N(CC)CCCl)c3)cc2)c1 | – | – | 7 µM | – | – | – | – | – | – | –
4 | CN1CCN(c2ccc3[nH]c(-c4ccc5[nH]c(CCCCCCc6ccc(N(CCCl)CCCl)cc6)nc5c4)nc3c2)CC1 | 20 | 8.9 mg/kg | 0.06 µM | 3.89 M⁻¹ | 23% | 0.4 µM | – | – | – | –
5 | CN1CCN(c2ccc3[nH]c(-c4ccc5[nH]c(CCc6ccc(N(CCCl)CCCl)cc6)nc5c4)nc3c2)CC1 | 47 | 3.9 mg/kg | 0.01 µM | 6.3 M⁻¹ | 52% | 0.33 µM | – | – | – | –
6 | CN1CCN(c2ccc3[nH]c(-c4ccc5[nH]c(-c6ccc(N(CCCl)CCCl)cc6)nc5c4)nc3c2)CC1 | – | 30 mg/kg | 0.8 µM | – | 106% | 1.68 µM | 7.52 log M-1 | – | 24 | –
7 | CN1CCN(c2ccc3[nH]c(-c4ccc5[nH]c(CCCc6ccc(N(CCCl)CCCl)cc6)nc5c4)nc3c2)CC1 | 46 | 5.9 mg/kg | 0.02 µM | 4.55 M⁻¹ | – | 1.32 µM | – | – | – | inactive
8 | CN1CCN(c2ccc3[nH]c(-c4ccc5[nH]c(-c6ccc(N(C)CCCl)cc6)nc5c4)nc3c2)CC1 | 14 | 30 mg/kg | 0.5 µM | – | 86% | 5.75 µM | – | – | – | –
9 | CCN(CC)c1ccc(-c2nc3cc(-c4nc5cc(N6CCN(C)CC6)ccc5[nH]4)ccc3[nH]2)cc1 | – | 20 mg/kg | 1.2 µM | – | 50% | 10 µM | 6.24 log M-1 | – | 1.5 | –
